Measured values from ChEMBL document CHEMBL3102857, “Synthesis and biological evaluation of 6H-pyrido[2',1':2,3]imidazo[4,5-c]isoquinolin-5(6H)-ones as antimitotic agents and inhibitors of tubulin polymerization” (Bioorg Med Chem, 2014).
Active and inactive are the calls of the source. The rule behind the calls is not given here.

Legend:
HeLa [1] = experiment: Antiproliferative activity against human HeLa cells after 72 hrs by SRB assay; assay type: functional, cell-based
Method in brief: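 HeLa cells exposed to compound for 72 h, fixed with cold 10% TCA, stained with SRB in 1% acetic acid. Bound dye dissolved in 10 mM Tris-HCl and read at 515 nm. Inhibition % = [1 − (A515 treated/A515 control)] × 100. IC50 by Logit method, mean ± SD of at least three independent tests.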

Tubulin (Homo sapiens) [2] = target: T1, Tubulin (Homo sapiens) (UniProt P68371+Q9H4B7+P0DPH7+P68366+Q13509+Q71U36+P04350+Q3ZCM7+P07437+P68363+Q9BQE3+Q6PEY2+Q13885+Q9BVA1+Q9BUF5); experiment: Inhibition of tubulin polymerization (unknown origin) at 20 uM by spectrophotometric analysis; assay type: protein-complex assay
Method in brief: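 Purified tubulin combined with 20 µM compound on ice, then moved to 37 °C. Buffer: 80 mM PIPES pH 6.9, 0.5 mM EGTA, 2 mM MgCl2, 1 mM GTP. Polymerization followed by absorbance at 340 nm.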

Tubulin (Homo sapiens) [3] = target: T1, Tubulin (Homo sapiens); experiment: Displacement of [3H]-colchicine from tubulin (unknown origin) at 20 uM preincubated for 1 hr followed by radioligand addition measured after 30 mins by competitive binding assay; assay type: protein-complex assay
HeLa [4] = experiment: Cell cycle arrest in human HeLa cells assessed as decrease in accumulation at G0/G1 phase at 0.5 uM after 12 hrs by propidium iodide staining-based flow cytometric analysis; assay type: functional
Method in brief: (§1)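 Cells given 0.5 µM compound for 12 h, harvested, PBS-washed, fixed in cold 70% ethanol at 4 °C. Stained with propidium iodide ([…] as printed). DNA content analysed by flow cytometry for G0/G1, S and G2/M fractions.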

HeLa [5] = experiment: Cell cycle arrest in human HeLa cells assessed as accumulation at G2/M phase at 0.5 uM after 12 hrs by propidium iodide staining-based flow cytometric analysis (reference value: 3%); assay type: functional; method in brief: as §1
HeLa [6] = experiment: Cell cycle arrest in human HeLa cells assessed as decrease in accumulation at S phase at 0.5 uM after 12 hrs by propidium iodide staining-based flow cytometric analysis; assay type: functional; method in brief: as §1
HeLa [7] = experiment: Antimitotic activity against human HeLa cells assessed as disruption of mitotic spindle assembly at 0.5 uM after 12 hrs by DAPI staining-based immunofluorescence microscopic analysis; assay type: functional, cell-based
Method in brief: (§2)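 HeLa cells on glass coverslips, 0.5 µM compound for 12 h; fixed in 4% paraformaldehyde, permeabilized with 0.2% Triton X-100, blocked with 3% BSA. Stained with anti-α-tubulin (1:200) and Alexa Fluor 488 goat anti-mouse IgG (1:100), 1 h each, then DAPI. Imaged by fluorescence and confocal microscopy. Abnormal spindles scored as percentage of total mitotic cells.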

HeLa [8] = experiment: Antimitotic activity against human HeLa cells assessed as multipolar mitotic spindle with disordered chromosome organization at 0.5 uM after 12 hrs by DAPI staining-based immunofluorescence microscopic analysis; assay type: functional, cell-based; method in brief: as §2

Row | SMILES | IC50 (HeLa [1]) | inhibition (Tubulin (Homo sapiens) [2]) | inhibition (Tubulin (Homo sapiens) [3]) | further results
1 | COc1ccc(Cn2c(=O)c3ccccc3c3nc4cc(C)c(Br)cn4c32)cc1 | > 10000 nM | – | – | –
2 | O=c1c2ccccc2c2nc3ccccn3c2n1Cc1ccc2c(c1)OCO2 | > 10000 nM | – | – | –
3 | COc1ccc(Cn2c(=O)c3ccccc3c3nc4cccc(C)n4c32)cc1 | > 10000 nM | – | – | –
4 | COc1ccc(Cn2c(=O)c3ccccc3c3nc4ccccn4c32)cc1OC | > 10000 nM | – | – | –
5 | COc1ccc(Cn2c(=O)c3ccccc3c3nc4ccc(C)cn4c32)cc1 | 6600 nM | – | – | –
6 | CC(=O)OCCn1c(=O)c2ccccc2c2nc3ccccn3c21 | > 10000 nM | – | – | –
7 | O=c1c2ccccc2c2nc3ccccn3c2n1Cc1ccc(OC(F)(F)F)cc1 | > 10000 nM | – | – | –
8 | CCN(CC)CCNc1ccc2nc3c4ccccc4c(=O)n(CCc4ccc(OC)cc4)c3n2c1 | 2280 nM | 18% | 20% | –
9 | O=c1c2ccccc2c2nc3ccccn3c2n1Cc1ccco1 | > 10000 nM | – | – | –
10 | COC(=O)Cn1c(=O)c2ccccc2c2nc3ccccn3c21 | > 10000 nM | – | – | –
11 | O=c1c2ccccc2c2nc3ccccn3c2n1CCc1ccc(O)cc1 | > 10000 nM | – | – | –
12 | CN(c1ccc(Cn2c(=O)c3ccccc3c3nc4ccccn4c32)cc1)S(C)(=O)=O | > 10000 nM | – | – | –
13 | COC(=O)CCn1c(=O)c2ccccc2c2nc3ccccn3c21 | > 10000 nM | – | – | –
14 | COc1ccc(Cn2c(=O)c3ccccc3c3nc4c(C)cccn4c32)cc1 | > 10000 nM | – | – | –
15 | COc1ccc(CCCn2c(=O)c3ccccc3c3nc4ccccn4c32)cc1 | > 10000 nM | – | – | –
16 | COc1ccc(Cn2c(=O)c3ccccc3c3nc4ccc(Br)c(C)n4c32)cc1 | > 10000 nM | – | – | –

The next lines start with results.

Row | IC50 (HeLa [1]) | inhibition (Tubulin (Homo sapiens) [2]) | inhibition (Tubulin (Homo sapiens) [3]) | SMILES | further results
17 | 240 nM | 27% | 22% | COc1ccc(CCn2c(=O)c3ccccc3c3nc4ccc(NCc5ccccn5)cn4c32)cc1 | –
18 | 100 nM | 63% | 53% | COc1ccc(CCn2c(=O)c3ccccc3c3nc4ccc(NCc5ccncc5)cn4c32)cc1 | –
19 | 2240 nM | – | – | COc1ccc(Cn2c(=O)c3ccccc3c3nc4ccccn4c32)c(OC)c1 | –
20 | 120 nM | 40% | 36% | COc1ccc(CCn2c(=O)c3ccccc3c3nc4ccc(-n5ccnc5)cn4c32)cc1 | –
21 | 350 nM | 26% | 34% | COc1ccc(CCn2c(=O)c3ccccc3c3nc4ccc(NCCO)cn4c32)cc1 | –
22 | 770 nM | 33% | 21% | COc1ccc(CCn2c(=O)c3ccccc3c3nc4ccc(NCCCn5ccnc5)cn4c32)cc1 | –
23 | 1800 nM | – | – | COc1ccc(Cn2c(=O)c3ccccc3c3nc4ccccn4c32)cc1 | Activity (HeLa [4]): Active; Activity (HeLa [5]): 4%; Activity (HeLa [6]): Active
24 | 15 nM | 77% | – | CC[C@]1(O)C[C@H]2CN(CCc3c([nH]c4ccccc34)[C@@](C(=O)OC)(c3cc4c(cc3OC)N(C=O)[C@H]3[C@@](O)(C(=O)OC)[C@H](OC(C)=O)[C@]5(CC)C=CCN6CC[C@]43[C@@H]65)C2)C1 [VINCRISTINE] | –
25 | 70 nM | 76% | 74% | COc1ccc(CCn2c(=O)c3ccccc3c3nc4ccccn4c32)cc1 | Activity (HeLa [7]): Active; Activity (HeLa [4]): Active; Activity (HeLa [8]): Active; Activity (HeLa [5]): 37%; Activity (HeLa [6]): Active
26 | 60 nM | 74% | 78% | COc1ccc(CCn2c(=O)c3ccccc3c3nc4ccc(NCc5cccnc5)cn4c32)cc1 | Activity (HeLa [7]): Active; Activity (HeLa [4]): Active; Activity (HeLa [8]): Active; Activity (HeLa [5]): 41%; Activity (HeLa [6]): Active
27 | 1200 nM | 15% | 15% | COc1ccc(CCn2c(=O)c3ccccc3c3nc4ccc(NCCN5CCOCC5)cn4c32)cc1 | –
